# Compound activity from PubChem.
# UPR XBP1 act: activators of adaptive XBP1 UPR arm, primary screen, cell-based, CHO-XBP1 luciferase reporter, luminescence, uHTS; IRE1-XBP1 UPR activation; percent of tunicamycin response, DMSO as zero; activation, % at 20 µM; 330,000 compounds, 0.33% hits;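 active means versus positive control, 20 µM dose yields 30% or more activation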;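 further: 100% = tunicamycin at 10 µg/mL and 0% = DMSO only wells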
#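 Assay system: IRE1-XBP1 luciferase reporter CHO line. Input: 1000 cells/well. Buffer or medium: F12 with 10% serum. Doses: 20 µM, 1% DMSO. Times: overnight seeding at 37 °C, 6 h compound treatment at 37 °C. Technique: Steady-Glo luciferase glow luminescence, 10 min after reagent addition.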
# CHOP inhibitor: inhibitors of CHOP promoter induction, primary screen, cell-based, unfolded protein response, luciferase reporter; inhibition, % at 10 µM; 220,000 compounds, 3.8% hits; CHO-K1 CHOP-promoter luciferase, tunicamycin-induced, 15-18 h;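 active means compounds that reduced the stress-induced luciferase reporter signal by more than about 70% of percent inhibition, limit read from the data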;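 further: 0% = tunicamycin plus vehicle and 100% = wells without tunicamycin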
# UPR CHOP act: activators of apoptotic CHOP UPR arm, primary screen, cell-based, CHO-CHOP luciferase reporter, luminescence, uHTS. UPR activation; percent of tunicamycin response over DMSO baseline. activation, % at 10 µM. 330,000 compounds, 0.34% hits;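 active means at 10 µM dose, activation of 40% or more, normalized to positive control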;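 further: 100% = tunicamycin at 10 µg/mL and 0% = DMSO alone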
#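 Dosing – one dose, 10 µM in 0.5% DMSO · System – CHO-CHOP cells, stable luciferase reporter of PERK-eIF2a-CHOP signalling · Input – 500 cells/well · Control set – tunicamycin 10 µg/mL final as positive, DMSO-only wells as negative · Timing – 6 h compound treatment, 37 °C · Measure – % activation vs tunicamycin · Technique – luminescence read with Steady-Glo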
# Bfl-1 A1 inh: caspase 3/7 activation in MEF A1-2A-BIM cells, primary screen, A1 inhibitor project, cell-based, luminescence, HTS | Caspase-Glo 3/7 luminescence, 3 h; percent of clofoctol response, vehicle zero | caspase activation, % (concentration not given with the values) | 330,000 compounds, 0.066% hits;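 active means over half of replicate activation scores above 10%, or exactly half above 10 with the replicate mean above 10; inconclusive means replicate mean below 10 yet half the replicates above 10; inactive means over half of replicates below 10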
# Starred values were filed as active, the others as inactive; ? = inconclusive; . = not tested or not shown. Only a selection was taken, and hits are over-represented in it overall.
SMILES,UPR XBP1 act,CHOP inhibitor,UPR CHOP act,Bfl-1 A1 inh
CC(NC(=O)N(Cc1ccccc1)Cc1ccc2c(c1)OCO2)(C(F)(F)F)C(F)(F)F,1,59,-2,-1
Cc1nonc1NC(=O)CSc1nc(C2CCCCC2)nc2ccccc12,-3,-55,0,0
CCc1ccc(NC(=O)C(C)Sc2nc(-c3ccco3)c(C#N)c(=O)[nH]2)cc1 (stereo not drawn),3,.,2,1
CC(=O)OCc1c(C(F)(F)F)nn(C)c1Oc1ccccc1,4,-12,-4,0
O=C(Cn1c2ccc(F)cc2c2nc3n(c(=O)c21)CCS3)Nc1ccccc1C(F)(F)F,-1,78*,0,-1
COC(=O)c1cc(CNC(=O)Cc2ccsc2)ccc1OC,5,.,-1,-1
CCc1cc(=O)oc2cc(OCc3ccc(C(=O)O)o3)ccc12,-5,.,1,-3
COc1ccc(NC(=O)C2(S(=O)(=O)c3ccc(C)cc3)CC2)cc1,4,.,2,0
O=C(COC(=O)c1ccccc1Nc1cccc(C(F)(F)F)c1)NCc1ccco1,-1,79*,1,0
COc1cc(C(=O)N/N=C2\CCS(=O)(=O)c3ccc(F)cc32)cc(OC)c1OC,1,73*,-2,0
Cc1ccc(NC(=O)Nc2ccc([N+](=O)[O-])cc2)nc1,1,70*,4,0
O=C(CCCCCn1c(=S)[nH]c2cc3c(cc2c1=O)OCO3)N1CCN(C2CCCCC2)CC1,3,83*,-1,1
CCOC(=O)c1c(C)[nH]c(N=Nc2cccc(C)c2)c1C,12,71*,3,-1
Cc1sc2nc(CSc3ccc([N+](=O)[O-])cc3)[nH]c(=O)c2c1C,-2,45,1,-1
NC(=O)N/N=C\c1cc(Br)ccc1O,-2,37,0,0
CCOc1ccc(S(=O)(=O)N(CC)CC(=O)NC2CCS(=O)(=O)C2)cc1 (stereo not drawn),-1,.,-1,2
O=S(=O)(c1ccccc1Cl)N1CCC(Cc2ccccc2)CC1,-3,.,1,2
COc1ccc(-c2nnc(SCC(=O)Nc3cccc(Cl)c3)o2)cc1,2,89*,-5,-1
COc1ccc(-c2cc(C(=O)NCc3ccc(Cl)cc3)no2)cc1OC,2,73*,2,0
Cc1oc(=O)c(NC(=O)c2ccccc2)cc1C(=O)c1ccccc1,5,-8,4,-1
O=C(O)[C@H]1NCCC[C@H]1C(=O)O,.,-2,.,.
CN(C)c1ccc(C(=O)N=c2sccn2C)cc1[N+](=O)[O-],0,.,1,-6
Cc1sc(NC(=O)Cn2[nH]c(=O)c3ccccc3c2=O)nc1-c1ccccc1,-2,88*,2,0
Cc1ccccc1S(=O)(=O)c1c(C)cc(C)n(C)c1=O,-4,-21,0,-1
O=S(=O)(c1ccc2nc(Nc3ccccc3)ccc2c1)N1CCCCC1,-2,.,3,0
SMILES,UPR XBP1 act,CHOP inhibitor,UPR CHOP act,Bfl-1 A1 inh
NC(=O)CC(NC(=O)Cc1cccc2ccccc12)c1ccc(NC2CCCCCCC2)c([N+](=O)[O-])c1 (stereo not drawn),-1,75*,1,0
Cc1ccccc1SCC(=O)Nc1cc(C(F)(F)F)ccc1N1CCOCC1,11,.,7,0
COc1ccc2[nH]c(=O)c(CN(Cc3nnnn3Cc3ccco3)C3CCCCC3)cc2c1,-5,3,-2,0
CC(C)(C)SCCNC(=O)COc1ccc(Cl)cc1,-4,13,-1,0
COc1ccc(-c2ccc3c(c2)S(=O)(=O)c2cccc(C(=O)NCc4cccc(OC(F)(F)F)c4)c2C3=O)cc1OC,29,.,1,39*
Cc1nc(NCc2ccccc2)[nH]c(=O)c1CCC(C)C,0,76*,1,0
O=C(Oc1cccc2c(O)cccc12)c1ccccc1,11,106*,6,0
O=S(=O)(NCc1ccc2c(c1)OCO2)c1ccc2c(c1)oc1ccccc12,-3,95*,0,0
COc1ccc(-c2ccc(/C=C3/C(=N)N4C=CSC4=NC3=O)o2)c([N+](=O)[O-])c1,.,82*,.,-2
CCCCOC(=O)c1ccc(NC(=O)/C=C/c2cccs2)cc1,0,75*,3,0
COc1ccc2c(c1OC)C(=O)OC2Nc1nc(-c2cc3cc(Br)ccc3oc2=O)cs1 (stereo not drawn),0,71*,5,-8
Cc1ccc(C(=O)CSc2nnc3c4ccccc4nc(C(C)(C)C)n23)cc1,-2,70*,-2,0
CC1C(=NO)C(C)C(c2ccccc2)NC1c1ccccc1 (stereo not drawn),0,16,-2,0
NC1=NC[C@H](CC2CCCCC2)N1CCc1cc(C(F)(F)F)cc(C(F)(F)F)c1,2,94*,0,1
CC(=O)c1sc(NC(=O)COc2ccc(C(C)C)c(C)c2)nc1C,0,77*,1,0
COC(=O)C1=C(Cn2cnc3ccccc32)NC(=O)NC1c1cc(C)ccc1C (stereo not drawn),-6,34,-2,0
CCc1ccc(-c2csc(NC(=O)C3CC(=O)N(c4ccc5c(c4)OCCO5)C3)n2)cc1 (stereo not drawn),-4,85*,2,2
CCCc1ccc(C(=O)Cn2nc(C(=O)O)c3ccccc3c2=O)cc1,-2,86*,1,0
CC(C)(C)c1cc(NC(=O)CCSc2nnc3ccccn23)cc(C(C)(C)C)c1,-3,88*,2,-1
O=C(NCCN1CCc2ccccc2C1)C1CC(=O)N(C2CCCC2)C1 (stereo not drawn),-2,89*,0,1
CC(c1ccccc1)N1C(=O)/C(=C/c2ccncc2)SC1=S (stereo not drawn),-4,86*,4,0
COc1ccccc1NC(=O)Cn1cnc2c(nc3n2CCCCC3)c1=O,-4,.,-1,0
O=C(Nc1nnc2n1CCS2)c1ccc(Br)o1,-3,.,0,1
Cc1ccc(N2CCN(C(=O)C3CCC(=O)N(Cc4ccc(Cl)cc4)C3)CC2)c(C)c1 (stereo not drawn),-5,.,-1,1
N#C/C=C(/N)N1CCN(c2ccc(Cl)c(Cl)c2)CC1,-4,80*,-1,2
COCCNc1oc(/C=C/c2ccccc2OC)nc1S(=O)(=O)c1ccccc1,14,.,0,-2
CCOc1cc(CNCCc2ccc(S(N)(=O)=O)cc2)cc(Cl)c1OCc1ccccc1,9,70*,8,0
O=C(CC1SC(=O)N(Cc2ccccc2)C1=O)Nc1nccs1 (stereo not drawn),-4,87*,2,-1
